In ChEMBL document CHEMBL1828604, “Antifungal activity of a series of 1,2-benzisothiazol-3(2H)-one derivatives” (Bioorg Med Chem, 2011):
In brackets after ≈: the same amount, converted by molar mass.

Key:
[1] = system: Candida albicans; test: Antifungal activity against Candida albicans CAF-2 after 24 hrs by broth microdilution method; type: functional; details: CAF-2, 24 h
Outline: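 Broth microdilution per CLSI M27-A3: 1000 cells per well in RPMI, two-fold compound dilutions from 0.1 to 50 μg/ml, final volume 100 μL RPMI. MIC-50 is the lowest concentration that inhibits growth to half the OD of the untreated control.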

[2] = system: Cryptococcus neoformans; test: Antifungal activity against Cryptococcus neoformans H-99 after 72 hrs by broth microdilution method; type: functional; details: H-99, 72 h
Outline: (§1)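 Broth microdilution per CLSI M27-A3 and M38-A2. 1000 cells per well in RPMI (final 100 µL) with two-fold compound dilutions from 0.1 to 50 µg/ml. MIC-50 is the lowest concentration that cuts growth to half the OD of the untreated control. Candida species are clinical strains. A. fumigatus strain is AF-294.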

[3] = system: Cryptococcus neoformans; test: Antifungal activity against Cryptococcus neoformans JEC-21 after 72 hrs by broth microdilution method; type: functional; details: JEC-21, 72 h; outline: as §1
[4] = Cytotoxicity against human HepG2 cells after 24 hrs by neutral red cell viability assay; type: cell-based
Outline: (§2)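 Neutral red viability assay on HepG2 human hepatoma cells at defined compound concentrations, exposure 24, 48 or 72 h. CC-50 was calculated from the viability data.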

[5] = Cytotoxicity against human HepG2 cells after 48 hrs by neutral red cell viability assay; type: cell-based; outline: as §2
[6] = Cytotoxicity against human HepG2 cells after 72 hrs by neutral red cell viability assay; type: cell-based; outline: as §2
[7] = Ratio of CC50 for human HepG2 cells to MIC50 for antifungal activity; type: functional
[8] = system: HepG2; test: Cytotoxicity against human HepG2 cells by MTT assay; type: cell-based
Outline: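 MTT viability assay at defined compound concentrations in human hepatoma cell lines HepG2 and Huh7.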

[9] = system: Huh-7; test: Cytotoxicity against human HuH7 cells by MTT assay; type: cell-based
[10] = system: Nakaseomyces glabratus; test: Antifungal activity against Candida glabrata after 24 hrs by broth microdilution method; type: functional; outline: as §1
[11] = system: Candida tropicalis; test: Antifungal activity against Candida tropicalis after 24 hrs by broth microdilution method; type: functional; outline: as §1
[12] = system: Candida parapsilosis; test: Antifungal activity against Candida parapsilosis after 24 hrs by broth microdilution method; type: functional; details: Lodderomyces parapsilosis; outline: as §1
[13] = system: Clavispora lusitaniae; test: Antifungal activity against Candida lusitaniae after 24 hrs by broth microdilution method; type: functional; outline: as §1
[14] = system: Meyerozyma guilliermondii; test: Antifungal activity against Candida guilliermondii after 24 hrs by broth microdilution method; type: functional; outline: as §1
[15] = Antifungal activity against Candida apicola after 24 hrs by broth microdilution method; type: functional; outline: as §1
[16] = system: Aspergillus fumigatus; test: Antifungal activity against Aspergillus fumigatus AF-294 after 48 hrs by broth microdilution method; details: AF-294, 48 h

Work on COC(=O)c1ccccc1NC(=O)Cn1sc2ccccc2c1=O yielded an MIC50 [1] of 6.4 µg/mL (≈ 18.7 µM).

In the case of C[C@H](NC(=O)Cn1sc2ccccc2c1=O)c1ccccc1, the MIC50 [1] is reported as 6.4 µg/mL (≈ 20.5 µM).

For COc1ccc(CNC(=O)Cn2sc3ccccc3c2=O)cc1, the MIC50 [1] was 3.2 µg/mL (≈ 9.74 µM).

O=C(Cn1sc2ccccc2c1=O)Nc1ccccc1 gave an MIC50 [1] of 6.4 µg/mL (≈ 22.5 µM).

In the case of CC(C(=O)NCc1ccccc1)n1sc2ccccc2c1=O (racemic), the MIC50 [1] is reported as greater than 50 µg/mL.

For CN(Cc1ccccc1)C(=O)Cn1sc2ccccc2c1=O, the MIC50 [2] was 1.6 µg/mL (≈ 5.12 µM), the MIC50 [3] was 1.6 µg/mL (≈ 5.12 µM) and the CC50 at 24 h [4] was 62.2 µg/mL (≈ 199 µM). The CC50 at 48 h [5] was 25.7 µg/mL (≈ 82.3 µM), the CC50 at 72 h [6] was 23.2 µg/mL (≈ 74.3 µM) and the Ratio [7] was 15. The Activity [8] was “Toxic”, the Activity [9] was “Toxic” and the MIC50 [1] was 1.6 µg/mL (≈ 5.12 µM). It also gave an MIC50 [10] of 1.6 µg/mL (≈ 5.12 µM), an MIC50 [11] of 1.6 µg/mL (≈ 5.12 µM) and an MIC50 [12] of 1.6 µg/mL (≈ 5.12 µM). For the same compound, the MIC50 [13] was 1.6 µg/mL (≈ 5.12 µM), the MIC50 [14] was 1.6 µg/mL (≈ 5.12 µM) and the MIC50 [15] was 1.6 µg/mL (≈ 5.12 µM). It also gave an MIC50 [16] of 12.5 µg/mL (≈ 40 µM).

Work on COC(=O)c1cccc(NC(=O)Cn2sc3ccccc3c2=O)c1 yielded an MIC50 [1] of 12.5 µg/mL (≈ 36.5 µM).

O=C(Cn1sc2ccccc2c1=O)Nc1nccs1 showed an MIC50 [1] greater than 50 µg/mL.

Work on O=C(Cn1sc2ccccc2c1=O)NCCc1ccccc1 yielded an MIC50 [1] greater than 50 µg/mL.

For CC(C(=O)N(C)Cc1ccccc1)n1sc2ccccc2c1=O (racemic), the MIC50 [1] was 25 µg/mL (≈ 76.6 µM).

CCN(CC)C(=O)Cn1sc2ccccc2c1=O gave an MIC50 [1] greater than 50 µg/mL.

Compound O=C(Cn1sc2ccccc2c1=O)NCCN1CCOCC1 has an MIC50 [1] greater than 50 µg/mL.

With COc1cccc(CNC(=O)Cn2sc3ccccc3c2=O)c1 the MIC50 [1] was 3.2 µg/mL (≈ 9.74 µM).

Compound OC(Cn1cncn1)(Cn1cncn1)c1ccc(F)cc1F [FLUCONAZOLE] has an MIC50 [2] greater than 64 µg/mL, an MIC50 [3] greater than 64 µg/mL and an MIC50 [1] of 0.2 µg/mL (≈ 0.653 µM). The MIC50 [10] was 3.2 µg/mL (≈ 10.4 µM), the MIC50 [11] was 16 µg/mL (≈ 52.2 µM) and the MIC50 [12] was 0.4 µg/mL (≈ 1.31 µM). The MIC50 [13] was 3.2 µg/mL (≈ 10.4 µM), the MIC50 [14] was 6.4 µg/mL (≈ 20.9 µM) and the MIC50 [15] was 0.2 µg/mL (≈ 0.653 µM). The MIC50 [16] was 16 µg/mL (≈ 52.2 µM).

For C[C@@H](NC(=O)Cn1sc2ccccc2c1=O)c1ccccc1, the MIC50 [1] was 6.4 µg/mL (≈ 20.5 µM).

CCN(Cc1ccccc1)C(=O)Cn1sc2ccccc2c1=O showed an MIC50 [1] of 6.4 µg/mL (≈ 19.6 µM).

With O=C(Cn1sc2ccccc2c1=O)NCc1ccc(F)cc1 the MIC50 [1] was 1.6 µg/mL (≈ 5.06 µM).

With O=C(Cn1sc2ccccc2c1=O)NCc1ccccc1 the MIC50 [1] was 3.2 µg/mL (≈ 10.7 µM).

Compound CN(C(=O)Cn1sc2ccccc2c1=O)c1ccccc1 has an MIC50 [1] greater than 50 µg/mL.

In the case of O=C(Cn1sc2ccccc2c1=O)NC12CC3CC(CC(C3)C1)C2, the MIC50 [1] is reported as 3.2 µg/mL (≈ 9.34 µM).
